Only some compounds are listed: those with a hit (about 2.2% of all), similar ones and a draw of the others.
NR2E3 ag-1: inhibitors of NR2E3-RetCOR corepressor binding, primary screen, NR2E3 agonist project, biochemical, TR-FRET, GST-NR2E3, biotin-RetCOR; inhibition of corepressor binding, % at 4.78 µM; actives 0.12% (n = 320,000); AID 2300, 2010; 1536-well; Photoreceptor-specific nuclear receptor (Homo sapiens), Q9Y5X4;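 active = percent inhibition above the cutoff of mean plus 3 SD of all tested compounds, set per screening campaign, cut at about 20% in these data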;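 also: 0% = DMSO wells and 100% = biotin wells as full block of FRET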
Target sequence (Q9Y5X4 whole entry, looked up): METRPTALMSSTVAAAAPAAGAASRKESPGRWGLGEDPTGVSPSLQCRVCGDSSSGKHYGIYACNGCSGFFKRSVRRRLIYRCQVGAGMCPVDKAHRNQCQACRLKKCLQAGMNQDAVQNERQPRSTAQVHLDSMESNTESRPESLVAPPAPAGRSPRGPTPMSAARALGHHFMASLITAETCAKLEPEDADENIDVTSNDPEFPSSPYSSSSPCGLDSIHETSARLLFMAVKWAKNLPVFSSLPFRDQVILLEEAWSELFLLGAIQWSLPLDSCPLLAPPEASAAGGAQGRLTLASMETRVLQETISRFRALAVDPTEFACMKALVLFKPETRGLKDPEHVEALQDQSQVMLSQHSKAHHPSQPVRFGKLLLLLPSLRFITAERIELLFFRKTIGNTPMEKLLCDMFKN
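Test system – NR2E3–RetCOR corepressor complex · Quantity – NR2E3 fusion 1.35 nM · Buffer or medium – Tris pH 7.5 · Incubation – Compound–protein incubation for 5 h at 4 °C · Technique – TR-FRET, Eu(K)-anti-GST donor, streptavidin-D2 acceptor, ex 340, em 617/671 nm · Evaluation – percent inhibition of 671/617 nm emission ratio versus biotin and DMSO controls · Plate – 1536-well format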
V-ATPase pHluor: regulators of yeast V-ATPase proton pumping, primary screen, pHLuorin cytosolic pH fluorescence. AID 504577, 2011. actives 0.37% (n = 350,000). S. cerevisiae. response, % at 10 µM; in the data active = response mostly above about 7.3%, no sharp cut-off; inactive = mostly below about 5.4%; also: actives read high
GAA850 FXN act: FXN promoter activators, primary screen, cell-based, luciferase luminescence, HEK293 lucGAA850; AID 540364, 2011; actives 0.56% (n = 360,000); activation, % at 6 µM; HEK293 lucGAA850 FXN promoter luciferase reporter, 24 h; percent of 10 µM SAHA response;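 active = activation above the average of all compounds screened plus 3 SD, cutoff fixed separately per campaign, cut at about 7.5% in these data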;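 also: 0% = DMSO wells and 100% = 10 µM SAHA wells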
GalR3 antagonist: GalR3 antagonists in HEK293 cells, primary screen, cell-based, fluorescence readout; Galanin receptor type 3 (Homo sapiens), O60755; actives 0.44% (n = 360,000); inhibition, % at 3 µM; AID 651719, 2012; HEK293 GalR3-CNG cAMP membrane potential fluorescence; galR3 body fused to GalR1 C-terminus;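 active = inhibition above the screen-wide average plus 3 SD, cut at about 13% in these data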;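 also: forskolin and galanin both at EC90 stimulate the cells; cAMP rise reported by CNG channel membrane potential dye signal; 0% = forskolin plus galanin with DMSO and 100% = forskolin alone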
NR2E3 ag-2: NR2E3 agonists in two-hybrid cells, primary screen, cell-based, luminescence, CHO-S, Gal4-NCOR/VP16-NR2E3 | luciferase | actives 0.35% (n = 360,000) | AID 602229, 2012 | inhibition of corepressor binding, % at 3.98 µM | Photoreceptor-specific nuclear receptor (Homo sapiens), Q9Y5X4;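 active = inhibition above the mean of all tested compounds plus 3 SD, cut at about 70% in these data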;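 also: 0% = DMSO with NR2E3 transfected cells and 100% = cells lacking NR2E3 construct; higher means lower luciferase signal from less NR2E3 corepressor binding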
HIV Env fusion: inhibitors of HIV-1 Env-driven cell-cell fusion, primary screen, HeLa-JRFL effector, CEM21 target cells, luciferase; inhibition, % at 12.3 µM; actives 1.1% (n = 360,000);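 active = mean replicate inhibition score of at least 50 and every replicate individually at or above 50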;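 also: 0% = plate neutral controls and 100% = maraviroc near 300 nM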
* hit, by the source's call; . = not tested or not shown; [ ] = remark or other dose.

SMILES	NR2E3 ag-1	V-ATPase pHluor	GAA850 FXN act	GalR3 antagonist	NR2E3 ag-2	HIV Env fusion
COc1ccc(-c2cn3c(C)c(C(=O)Nc4cccc(NC(C)=O)c4)sc3n2)cc1	2	-7	-3	-1	4	71*
CC(c1nc2ccccc2c(=O)[nH]1)N(C)CCOc1ccc(Cl)cc1 (stereo not drawn)	-2	4	3	0	-10	97*
O=C(CCCC(=O)N(c1ccc2c(c1)OCCO2)C(C(=O)NC1CCCCC1)c1ccc(F)cc1)Nc1ccccn1 (stereo not drawn)	1	4	-3	-2	28	69*
Cc1ccc(S(=O)(=O)N2CCN(C(=O)CNC(=O)c3ccc(Br)o3)CC2)cc1	-1	-1	1	-2	2	64*
CC(=O)Nc1ccc(S(=O)(=O)N2CCCC2)cc1	0	-2	0	-11	-23	-10
COc1ccc(C(=O)NCCc2ccc(Cl)cc2)cc1S(=O)(=O)N1CCCCC1C (stereo not drawn)	4	-4	2	-5	22	89*
Cc1nc2ccccc2nc(C)c1=NOCc1cccc(Cl)c1	-2	-1	5	-4	-117	69*
CN(C)CCCNC(=O)C[C@H]1CC[C@H]2[C@H](COc3ccc(NC(=O)c4cccc(F)c4)cc3C(=O)N2C)O1	.	.	.	.	.	-5[16.7 µM]
COC(=O)c1cccc(-n2nnnc2SCC(=O)Nc2nc3c(s2)CCCC3)c1	5	24*	0	-2	22	.
Cc1cc(Br)ccc1OCC(=O)N1CCCCCC1	0	6	-1	-5	-21	-190
CCC/C=C(\CCC)C(NC(=O)OCC(C)C)c1ccc(C(=O)OC)cc1 (stereo not drawn)	2	-3	0	-5	-20	31
C[C@]12CCC(=O)CC1=CCC1C3CC=C(C#N)[C@@]3(C)CC[C@@]12O (stereo partly drawn)	1	71*	1	0	13	2
C[C@@H]1CN([C@@H](C)CO)S(=O)(=O)c2ccc(C#CC3CC3)cc2O[C@H]1CN(C)CC1CCCC1	.	.	.	.	.	-7[16.7 µM]
COc1ccc(CN2CCC(C)(Oc3ccc4c(c3)OCO4)C2)c2ccccc12 (stereo not drawn)	.	.	1	-6	-28	70*
Cc1ccc2cc(C#N)c(NCCNC(=O)C3CC3)nc2c1C	1	0	2	-7	32	113*
Cc1ccc(C)c(OCC(O)CN2CCC(Cc3ccccc3)CC2)c1 (stereo not drawn)	0	-1	-2	-7	-4	55*
CCc1cccc2c(SCC(=O)NCC3CCCO3)nc(-c3ccc(F)cc3)nc12 (stereo not drawn)	0	2	0	-1	3	.
COc1ccc(NC(=O)/C(Cl)=C(/Cl)S(=O)(=O)Cc2ccc(C)cc2)cn1	.	2	-15	.	86*	.
C[C@H]1CN([C@@H](C)CO)S(=O)(=O)c2ccc(/C=C/c3ccccc3)cc2O[C@H]1CN(C)C(=O)C1CC1	.	.	.	.	.	15[16.7 µM]
CN(CC(=O)Nc1cccc(C(F)(F)F)c1)C1=NS(=O)(=O)c2ccccc21	.	13*	0	-3	14	6
C[C@@H]1CN([C@H](C)CO)C(=O)c2cc(NC(=O)Cc3cn(C)c4ccccc34)ccc2O[C@H]1CN(C)C(=O)NC1CCCCC1	.	.	.	.	.	-7[16.7 µM]
CC(C)NC(=O)N(C)C[C@H]1Oc2ccc(NC(=O)C3CC3)cc2CC(=O)N([C@@H](C)CO)C[C@@H]1C	.	.	.	.	.	6[16.7 µM]
